Reference: ChEMBL document CHEMBL2146440, “Rearranged benzophenones and prenylated xanthones from Garcinia propinqua twigs” (2012)
Converted amounts (≈) assume the structure as drawn. The source made the active and inactive calls. The calls are words filed in the database; no cut-off is given here.

Tests used:
Staphylococcus aureus [1] = test: Antibacterial activity against Staphylococcus aureus TISTR 1466 by two-fold broth dilution method; assay type: functional
Escherichia coli = test: Antibacterial activity against Escherichia coli TISTR 780 by two-fold broth dilution method; assay type: functional
Salmonella typhimurium = test: Antibacterial activity against Salmonella typhimurium TISTR 292 by two-fold broth dilution method; assay type: functional, Salmonella enterica subsp. enterica serovar Typhimurium
Staphylococcus aureus [2] = test: Antibacterial activity against methicillin-resistant Staphylococcus aureus SK1 at >128 ug/mL by two-fold broth dilution method; assay type: functional, organism-based
Outline: (§1)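 MRSA SK1 was tested in a panel with Gram-positive S. aureus TISTR 1466 and Gram-negative E. coli TISTR 780 and S. typhimurium TISTR 292. Values are in μg/mL.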

Staphylococcus aureus [3] = test: Antibacterial activity against methicillin-resistant Staphylococcus aureus SK1 by two-fold broth dilution method; assay type: functional; outline: as §1
Staphylococcus aureus [4] = test: Antibacterial activity against Staphylococcus aureus TISTR 1466 at >128 ug/mL by two-fold broth dilution method; assay type: functional, organism-based

Compound	MIC (Staphylococcus aureus [1])	MIC (Escherichia coli) [µg/mL]	MIC (Salmonella typhimurium; Salmonella enterica) [µg/mL]	MIC (Staphylococcus aureus [2])	MIC (Staphylococcus aureus [3]) [µg/mL]	MIC (Salmonella typhimurium; Salmonella enterica subsp. enterica serovar Typhimurium) [µg/mL]	MIC (Staphylococcus aureus [4])
CC(C)=CCc1c2c(c3oc4c(O)ccc(O)c4c(=O)c3c1O)C=CC(C)(C)O2 [MORUSIGNIN J]	128 µg/mL (≈ 325 µM)	128 (≈ 325 µM)					
C=C(C)CC[C@@H]1C[C@]23CC4C(C)(C)c5ccccc5C(=O)C45C(=O)[C@@](CC=C(C)C)(C[C@@]1(C)[C@]52O)C3=O (relative stereo)	128 µg/mL (≈ 256 µM)	128 (≈ 256 µM)	128 (≈ 256 µM)	inactive			
C=CC(C)(C)c1c2c(c(O)c3c(=O)c4ccc(O)c(OC)c4oc13)C=CC(C)(C)O2	2 µg/mL (≈ 4.9 µM)	128 (≈ 313 µM)	128 (≈ 313 µM)		4 (≈ 9.79 µM)		
GENTAMICIN		0.25				0.125	
C=C(C)CC[C@@H]1C[C@@]2(CC=C(C)C)C(=O)[C@]3(CC=C(C)C)C[C@@]1(C)C2(O)/C(=C(/O)c1ccccc1)C3=O (relative stereo)	64 µg/mL (≈ 127 µM)	128 (≈ 255 µM)	128 (≈ 255 µM)		64 (≈ 127 µM)		
COc1c(O)ccc2c(=O)c3c(O)c4c(c(CC=C(C)C)c3oc12)OC(C)(C)C=C4		128 (≈ 313 µM)	128 (≈ 313 µM)	inactive			inactive
CN[C@H](CC(C)C)C(=O)N[C@H]1C(=O)N[C@@H](CC(N)=O)C(=O)N[C@H]2C(=O)N[C@H]3C(=O)N[C@H](C(=O)N[C@H](C(=O)O)c4cc(O)cc(O)c4-c4cc3ccc4O)[C@H](O)c3ccc(c(Cl)c3)Oc3cc2cc(c3O[C@@H]2O[C@H](CO)[C@@H](O)[C@H](O)[C@H]2O[C@H]2C[C@](C)(N)[C@H](O)[C@H](C)O2)Oc2ccc(cc2Cl)[C@H]1O [VANCOMYCIN]	0.25 µg/mL (≈ 0.173 µM)						
COc1c(CC=C(C)C)c(O)c2c(=O)c3ccc(O)c(O)c3oc2c1CC=C(C)C [DULXANTHONE B]	32 µg/mL (≈ 78 µM)	128 (≈ 312 µM)	128 (≈ 312 µM)		16 (≈ 39 µM)		
CC(C)=CCc1c(O)c(CC=C(C)C)c2oc3c(O)ccc(O)c3c(=O)c2c1O [GARTANIN]	128 µg/mL (≈ 323 µM)	128 (≈ 323 µM)	128 (≈ 323 µM)	inactive			
C=C(C)CC[C@@H]1C[C@]2(CC=C(C)C)C(=O)/C(=C(\O)c3ccccc3)C(=O)[C@]3(CC=C(C)C)C[C@@]1(C)O[C@@]32O [XEROPHENONE A]	inactive	128 (≈ 247 µM)	128 (≈ 247 µM)		128 (≈ 247 µM)		
C=CC(C)(C)c1c2c(c(O)c3c(=O)c4ccc(O)c(O)c4oc13)C=CC(C)(C)O2 [MACLURAXANTHONE]	4 µg/mL (≈ 10.1 µM)	128 (≈ 325 µM)			4 (≈ 10.1 µM)		
COc1c(CC=C(C)C)c(O)c2c(=O)c3ccc(O)c(OC)c3oc2c1CC=C(C)C [DOITUNGGARCINONE C]	128 µg/mL (≈ 302 µM)	128 (≈ 302 µM)			128 (≈ 302 µM)		
